Data as given in publication PMC3563353 (Bioconjugate chemistry, 2012).
“Also recorded” adds a separate entry of the source.

What was measured:
B16F10 cells = assay: In vitro MC1R probe uptake study by fluorescence microscopy, B16F10 cells; assay type: cell-based, mouse
In short: (§1)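 Cy5-conjugated MC1R ligand probe at 15 nM in medium, on live cells (1 × 10^4/well) grown 16 h on glass coverslips. Cells: A375/MC1R (stable hMC1R transfectant, 300 μg/ml G418) or melanotic B16F10-Luc; DMEM, 10% FBS, 37°C, 5% CO2. Imaged by fluorescence microscopy from 40 s to 15 min. For blocking, 10 min pre-incubation with 2 μM NDP-α-MSH.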

A375/MC1R cells = assay: In vitro MC1R probe uptake study by fluorescence microscopy, A375/MC1R cells; assay type: cell-based, human; conditions: 10 minute pre-incubation with 2 μM NDP-α-MSH before probe
In short: as §1

MC4R = conditions: cell lines engineered to overexpress MC4R; cited from earlier work
MC5R = conditions: cell lines engineered to overexpress MC5R; cited from earlier work
B16F10 xenograft tumors = assay type: in vivo, nu/nu mice; conditions: 3 nmol/kg i.v., melanotic B16F10 xenograft
[1] = test system: A375/MC1R and A375 xenograft tumors; assay: In vivo fluorescence imaging of bilateral A375 / A375/MC1R xenograft tumors; set-up: species or system nu/nu mice; conditions: p<0.05

Compound: CCN1C(=CC=CC=CC2=[N+](CCCCCC(=O)NCCN3C(=O)CC(SCCC(=O)NCCCC[C@H](NC(=O)CNC(=O)[C@H](Cc4c[nH]c5ccccc45)NC(=O)[C@H](CCCNC(=N)N)NC(=O)[C@@H](Cc4ccccc4)NC(=O)[C@H](Cc4c[nH]cn4)NC(=O)CCCc4ccccc4)C(N)=O)C3=O)c3ccc(S(=O)(=O)O)cc3C2(C)C)C(C)(C)c2cc(S(=O)(=O)[O-])ccc21 (stereo partly shown) [MC1RL-Cy5]
- probe uptake by B16F10 cells after blocking with NDP-α-MSH (B16F10 cells; B16F10 cells pre-incubated with unlabeled NDP-α-MSH before probe): blocking of probe-uptake was also observed; also recorded: completely blocked
- probe uptake by B16F10 cells (B16F10 cells; melanotic B16F10 cells with endogenous MC1R, 15 nM probe, 5 min time-point): Probe uptake was also observed; also recorded: internalization of probe into the cells
- binding and uptake of probe after blocking with NDP-α-MSH (A375/MC1R cells): No binding or uptake; also recorded: completely blocked

Compound: 4-phenylbutyryl-His-DPhe-Arg-Trp-Gly-Lys
- affinity for MC4R (in words) (MC4R): high nanomolar
- affinity for MC5R (in words) (MC5R): high nanomolar

Compound: CC1(C)C(=CC=C2CCCC(C=CC3=[N+](CCCCS(=O)(=O)O)c4ccc(S(=O)(=O)[O-])cc4C3(C)C)=C2Oc2ccc(S(=O)(=O)O)cc2)N(CCCCCC(=O)NCCN2C(=O)CC(SCCC(=O)NCCCC[C@H](NC(=O)CNC(=O)[C@H](Cc3c[nH]c4ccccc34)NC(=O)[C@H](CCCNC(=N)N)NC(=O)[C@@H](Cc3ccccc3)NC(=O)[C@H](Cc3c[nH]cn3)NC(=O)CCCc3ccccc3)C(N)=O)C2=O)c2ccc(S(=O)(=O)O)cc21 (stereo partly drawn) [MC1RL-800, 4-phenylbutyryl-His-DPhe-Arg-Trp-Gly-Lys(Mpr-IRDye800CW)-NH2]
- fluorescence detection in B16F10 tumors with the Optix MX3 imaging system (B16F10 xenograft tumors): not detectable
- tumor uptake with co-injection of excess NDP-α-MSH peptide (in words) [1]: significantly blocked
